Measurements reported in PMC6551323 (Acta biomaterialia, 2018).

Assay type: in vitro ADME, bovine
Conditions: healthy explants; 24 h absorption, 7-day desorption in 10x PBS
In short: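 After 24 h uptake of 30 µM 5-FAM-labelled peptide at 37 °C, bovine cartilage disks were desorbed in 1x or 10x PBS with protease inhibitors for up to 7 days. The bath was changed daily and desorbed peptide was read by plate reader. % retention is moles remaining in tissue after desorption divided by moles taken up at 24 h. Mean ± SD, n=6–8 explants, ≥4 animals.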

Q: With (ARRRAARA)4 [CPC +16] as the substance, how does the “% CPC desorbed in 10x PBS over 7 days” value read?
A: about 40%
